ChEMBL document CHEMBL1777776, “Identification of 2-mercaptohexanoic acids as dual inhibitors of 5-lipoxygenase and microsomal prostaglandin E₂ synthase-1” (Bioorg Med Chem, 2011)

What was measured:
[1] = system: A549; assay: Cytotoxicity against human A549 cells assessed as cell viability at 10 uM after 16 hrs by MTT assay; format: cell-based; settings: a549, 5 h, in the assay text read “5 hrs” for “16 hrs”
Summary of the method: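 A549 cells plated at 4 × 10⁴ cells per well, incubated 16 h at 37 °C, 5% CO₂, then exposed to 10 µM compound or DMSO (≤0.3% final) for 5 h. MTT added for 4 h, formazan solubilized with SDS in 20 mM HCl, absorbance at 595 nm read relative to vehicle-treated cells.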

[2] = target: T1, Prostaglandin E synthase (Homo sapiens, UniProt O14684); assay: Inhibition of mPGES-1 in human IL-1beta-stimulated A549 cell microsomes assessed as reduction of PGE2 formation from PGH2 after 15 mins; set-up: species or system Microsome
T1 sequence (O14684 whole entry): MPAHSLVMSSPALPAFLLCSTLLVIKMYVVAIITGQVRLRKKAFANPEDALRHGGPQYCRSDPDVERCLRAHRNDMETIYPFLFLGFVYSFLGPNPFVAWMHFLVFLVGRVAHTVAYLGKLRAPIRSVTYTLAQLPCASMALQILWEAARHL
Summary of the method: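 Microsomes from A549 cells stimulated 72 h with IL-1β (1 ng/ml), diluted to 50 µg/ml in 0.1 M potassium phosphate pH 7.4 with 2.5 mM glutathione. Preincubated with compound (1% DMSO final) 15 min at 4 °C. Reaction started with 20 µM PGH₂, run 1 min at 4 °C, stopped with FeCl₂/citric acid containing 11β-PGE₂; PGE₂ quantified. Mean of n = 3–5.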

[3] = target: T2, Polyunsaturated fatty acid 5-lipoxygenase (Homo sapiens, UniProt P09917); assay: Inhibition of human recombinant 5-lipoxygenase expressed in Escherichia coli BL21 assessed as enzyme product formation using arachidonic acid as substrate after 10 mins by RP-HPLC analysis
T2 sequence (P09917 whole entry): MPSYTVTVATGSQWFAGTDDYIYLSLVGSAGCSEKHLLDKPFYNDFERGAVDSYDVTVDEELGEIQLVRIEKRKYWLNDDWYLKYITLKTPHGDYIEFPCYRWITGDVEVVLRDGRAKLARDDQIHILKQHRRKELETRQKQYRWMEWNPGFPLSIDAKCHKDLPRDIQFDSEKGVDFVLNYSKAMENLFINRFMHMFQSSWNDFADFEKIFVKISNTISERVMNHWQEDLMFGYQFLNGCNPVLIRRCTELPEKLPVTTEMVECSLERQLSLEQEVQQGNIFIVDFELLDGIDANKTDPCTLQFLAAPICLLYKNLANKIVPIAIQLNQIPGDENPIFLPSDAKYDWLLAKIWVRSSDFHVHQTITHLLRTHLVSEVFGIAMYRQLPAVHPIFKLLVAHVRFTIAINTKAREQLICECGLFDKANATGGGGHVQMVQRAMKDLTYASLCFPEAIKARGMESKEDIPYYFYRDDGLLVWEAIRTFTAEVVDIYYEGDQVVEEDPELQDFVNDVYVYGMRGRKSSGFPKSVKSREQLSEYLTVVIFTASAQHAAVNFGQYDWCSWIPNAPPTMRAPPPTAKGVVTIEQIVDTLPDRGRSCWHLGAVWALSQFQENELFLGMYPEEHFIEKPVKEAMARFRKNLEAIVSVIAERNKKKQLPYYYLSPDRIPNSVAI
Summary of the method: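 Human 5-LO expressed in E. coli BL21 (pT3-5LO), affinity-purified and used at once. 0.5 µg enzyme in 1 ml PBS/EDTA with 1 mM ATP preincubated with compound 5–10 min at 4 °C, then warmed 30 s at 37 °C. Reaction started with 2 mM CaCl₂ and AA (routinely 20 µM), with or without 1 µM 13(S)-HpODE. Run 10 min at 37 °C, stopped with ice-cold methanol, products analysed by HPLC. Washout: 10-fold dilution (10 to 1 µM).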

[4] = target: T3, Prostaglandin G/H synthase 1 (Ovis aries) (UniProt P05979); assay: Inhibition of ovine COX1 assessed as residual activity at 10 uM after 5 mins
T3 sequence (whole entry): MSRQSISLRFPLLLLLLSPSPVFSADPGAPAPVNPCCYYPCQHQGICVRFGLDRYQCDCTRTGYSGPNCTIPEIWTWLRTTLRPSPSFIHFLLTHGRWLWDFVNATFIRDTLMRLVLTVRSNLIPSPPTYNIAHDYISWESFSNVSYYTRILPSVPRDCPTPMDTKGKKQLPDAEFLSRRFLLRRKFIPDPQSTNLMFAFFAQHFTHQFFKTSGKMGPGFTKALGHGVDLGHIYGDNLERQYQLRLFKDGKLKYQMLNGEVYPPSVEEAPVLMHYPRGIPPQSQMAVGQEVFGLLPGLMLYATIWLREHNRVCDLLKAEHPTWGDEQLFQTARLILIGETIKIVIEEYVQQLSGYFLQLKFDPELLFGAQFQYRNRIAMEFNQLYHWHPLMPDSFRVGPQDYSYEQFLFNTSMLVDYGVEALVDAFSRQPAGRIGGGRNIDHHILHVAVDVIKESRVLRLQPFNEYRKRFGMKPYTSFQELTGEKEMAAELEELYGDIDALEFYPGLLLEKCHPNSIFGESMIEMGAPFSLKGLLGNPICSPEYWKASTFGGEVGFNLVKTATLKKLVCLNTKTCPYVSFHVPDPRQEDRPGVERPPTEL
Summary of the method: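 Ovine COX-1 (50 units) or human recombinant COX-2 (20 units) in 1 ml 100 mM Tris pH 8 with 5 mM glutathione, 5 µM haemoglobin and 100 µM EDTA. Preincubated with 10 µM compound 5 min at 4 °C, warmed 60 s at 37 °C. Started with AA (5 µM for COX-1, 2 µM for COX-2), run 5 min at 37 °C. 12-HHT extracted and analysed by HPLC. n = 3.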

Question: With `CCCCC(Sc1ccc(OCCCOc2ccc(-c3ccccc3)cc2)cc1)C(=O)O` (centres undefined) as the compound, how does the Activity [1] read?
Answer: The Activity was “Non-toxic”.

Question: What about the IC50 [2] of the same compound?
Answer: Its IC50 is 2200 nM.

Question: And the IC50 [3]?
Answer: Its IC50 is 3500 nM.

Question: What about the Activity [4] of the same compound?
Answer: Its Activity is 79.2%.
